Reference: PubChem BioAssay
Values without a mark were called inactive. Results filed as inconclusive are left out. Calls of active or inactive are those of the source.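 How the source made its calls, unless noted: active means viability at or below 27.92% in each of two runs, the all-compound median minus 4 SD; inconclusive means no clear call, values can overlap the other calls; inactive means the rest.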

What was measured:
[1] = OD615 S. cerevisiae growth inhibition, permissive medium, pilot counter-assay, permissive growth control for S. cerevisiae lifespan shortening project (AID 705;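 active means growth inhibition above 25% in both replicates, a cutoff set 3 SD above the mean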); settings: OD615, 24 h, at 10 µM, active compounds read high
In short: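 System: S. cerevisiae with engineered DeaD lifespan system. Medium: SC raffinose/galactose permissive medium. Doses: single compound dose of 10 µM, 0.25% DMSO final. Schedule: 24 h exposure, 30 °C. Measured by: OD615 turbidity read. Read-out: growth inhibition.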

[2] = Restrictive medium S. cerevisiae growth inhibition, OD615, pilot screen of yeast lifespan reduction project, restrictive growth control (AID 706;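 active means growth inhibition above a set limit, 3 SD over mean compound inhibition, in both replicates, cut at about 43% in these data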;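 further: modified DeaD lifespan yeast strain shifted to restrictive glucose medium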); settings: OD615, 48 h, at 10 µM, active compounds read high
In short: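 Assay system – genetically modified Saccharomyces cerevisiae, DeaD replicative lifespan assay strain · Medium – CSMM-D glucose medium · Doses – 10 µM compound, 0.25% DMSO · Times – 4 h pre-incubation, 48 h exposure at 30 °C · Signal – optical density at 615 nm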

[3] = viability gain of MRP-1-high H69AR cells under doxorubicin, pilot screen, MRP-1 activator project, CellTiter-Glo, duplicate (AID 807;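 active means viability increase at or above a cutoff of the median across tested compounds plus 3 SD, cut at about 8.5% in these data, passing the limit was not always enough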;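 further: compound pretreatment 18-22 h then 72 h combined with doxorubicin; 0% = doxorubicin alone and 100% = vehicle without doxorubicin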); settings: H69AR viability with doxorubicin, CellTiter-Glo luminescence; at 10 µM; active compounds read high
[4] = growth suppression of beta-catenin knockout HCT116, pilot screen, human colon tumor cells (AID 823;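 active means cell viability at or below a set limit in both duplicate runs, the limit being the all-compound median minus 4 SD, cut at about 23% in these data, passing the limit was not always enough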;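 further: 0% = wells killed by 20 µM Hyamine and 100% = untreated DMSO cell wells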); settings: CellTiter-Glo, 60 h, at 10 µM, active compounds read low
[5] = growth suppression of PTEN-deleted HCT116, pilot screen, cell-based, HCT116 clonal line, CellTiter-Glo (AID 824); settings: 60 h, at 10 µM, active compounds read low;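 further: 0% = 20 µM Hyamine control and 100% = vehicle cell control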
[6] = inhibitors of the yeast RAM network, pilot screen, dse1pr::URA3 reporter, 5-FOA selection (AID 869;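 active means inhibition over a set limit, the all-compound mean plus 3 SD, in both replicate runs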;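 further: 0% = DMSO wells with no growth and 100% = 10 µM 1-NA-PP1 with full growth; RAM network block rescues cells from 5-FOA so hits raise OD615 growth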); settings: S. cerevisiae dse1pr::URA3 5-FOA growth, OD615, 2 d; at 10 µM; active compounds read high; strain carries analog-sensitive mutant Cbk1 kinase
[7] = RAM signaling pathway blockade in yeast – S. cerevisiae, Pdr1DBD-CYC8 efflux-inhibited sensitized strain, primary screen (AID 1298;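 active means RAM network inhibition above 8.4% in each of two replicates, 3 SD over the compound average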;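 further: 0% = DMSO untreated cells without growth and 100% = 10 µM 1-NA-PP1 full growth; higher means more yeast growth rescued from 5-FOA killing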); settings: S. cerevisiae cbk1-as DSE1-URA3 strain, 5-FOA growth OD615, 2 d; at 50 µM; active compounds read high

Compound | growth inhibition [1] [%] | growth inhibition [2] [%] | viability increase [3] [%] | viability [4] | viability [5] | inhibition [6] [%] | RAM network inhibition [7] [%]
CCOC(=O)C1=C(SCC(=O)Nc2ccccc2)NC(=O)C(C#N)C12CCCCC2 (centres undefined) | -8.66 | -7.72 | -2.95 | 85.1% | 91.5% | 1.71 | 2.44
CN1CCN(c2cc(=O)n(C3CCCCC3)c(=O)[nH]2)CC1 | -17.5 | -8.34 | 0.57 | 101% | 103% | 1.9 | 1.26
O=C1c2ccccc2C(=O)N1CCCCN(C(=O)c1ccco1)c1ccc(Cl)cc1 | -1.78 | -17.5 | -2.82 | 102% | 91.1% | 2.79 | 5.33
Cn1c(=O)c2c(nc(Sc3ncccn3)n2Cc2ccc(Cl)cc2)n(C)c1=O | -0.82 | 1.5 | -2.38 | 82.4% | 71.1% | 1.8 | 0.26
CCOC(=O)N1CCN(C(=O)c2cc(C)no2)CC1 | -9.98 | -7.27 | 1.34 | 104% | 109% | 1.04 | 2.19
O=C1c2ccccc2C(O)N1Cc1ccccc1Cl (centres undefined) | -1.72 | -0.325 | -1.74 | 93.7% | 81.2% | 2.76 | 1.48
Nc1cc(=O)[nH]c(SCc2nc3ccccc3n2Cc2ccccc2)n1 | -2.77 | 17 | -0.14 | 90.4% | 89% | 0.71 | 6.17
Cc1ccc(C(=O)CSc2nnc(-c3cccs3)n2C)o1 | 1.85 | 28.1 | -3.5 | 108% | 108% | 0.5 | 3.7
c1ccc(COc2nsnc2N2CCOCC2)cc1 | 6.21 | 13.8 | -1.67 | 107% | 86.5% | 0.145 | 1.41
CCc1c(C(C)O)oc2ccc3c(C)cc(=O)oc3c12 (centres undefined) | -9.42 | 2.23 | -3.86 | 84.3% | 82.2% | 1.06 | 6.56
O=C(NC1CCN(Cc2ccccc2)CC1)C1CCCN(c2nnc(-n3cccc3)s2)C1 (centres undefined) | -4.03 | 11.1 | -4.97 | 93.1% | 84.5% | 0.085 | 0.11
CCCc1nc2c(o1)CC(CC(C)SCC)CC2=O (centres undefined) | -7.34 | -1.98 | -0.4 | 101% | 98.8% | 1.36 | 5.75
COc1cc(NC(=O)Cc2ccccc2)cc(OC)c1 | -1.66 | -4.67 | -2.51 | 107% | 96.7% | 1.11 | 0.25
COC(=O)C1=CN(CC2CCCO2)C=C(C(=O)OC)C1c1ccsc1 (centres undefined) | -22.4 | -3.27 | -4.97 | 92.1% | 97.5% | 0.125 | 4.53
CCCc1nc(N2CCN(C)CC2)c2sc(=S)n(-c3ccccc3)c2n1 | -8.52 | 17.7 | -2.47 | 83.8% | 82.6% | 0.39 | 6.13
O=C(Cn1nc(Cc2cccnc2)c2ccccc2c1=O)NCc1ccc2c(c1)OCO2 | 1.71 | 5.04 | -1.57 | 97% | 94.7% | 0.55 | -0.05
O=C(O)Cc1ccc(NC(=O)C2CCCCC2C(=O)O)cc1 (centres undefined) | -15 | -6.54 | 0.06 | 95.5% | 103% | 0.385 | 2.44
CN(CC(CC(=O)Nc1nncs1)c1ccccc1)S(=O)(=O)c1ccccc1 (centres undefined) | -13.9 | -11.4 | -1.16 | 96.2% | 81.2% | 1.82 | 3.38
CC(C)(C)C1(C)OC(C(N)=O)C(C(N)=O)O1 (centres undefined) | -7.22 | -1.06 | 0.03 | 98.2% | 95.7% | 0.785 | 1.14

Compound | growth inhibition [1] [%] | growth inhibition [2] [%] | viability increase [3] [%] | viability [4] | viability [5] | inhibition [6] [%] | RAM network inhibition [7] [%]
N#Cc1ccc(Oc2cccc(C(=O)O)c2)cc1C#N | -13.1 | -3.21 | -0.11 | 94.8% | 92.7% | 1.34 | 2.14
COCCCNC(=O)CN1C(=O)CSc2ncccc21 | -3.21 | 3.79 | 0.91 | 105% | 101% | 2.06 | 2.8
Cn1c(Cn2c(=O)sc3ccccc32)nnc1SCc1cccc(F)c1 | -7.92 | 2.12 | -0.5 | 71.1% | 69.7% | 3.43 | 7.87
CCCn1c(CN2CCCCC2C)nc2c1c(=O)n(C)c(=O)n2C (centres undefined) | -7.96 | -3.75 | -0.39 | 88.7% | 83.9% | 1.64 | 8.45
CCOC(=O)c1cc(-c2ccc(F)cc2)n(CC(=O)Nc2nccs2)c1C | -11.3 | 1.7 | -5.35 | 59% | 62.6% | 1.99 | 4.55
NS(=O)(=O)c1ccc(S(=O)(=O)NCCc2ccccc2)cc1 | -4.76 | 8.78 | 0.73 | 93.3% | 94.9% | 1 | 3.88
O=C(NC1CCN(Cc2ccccc2)CC1)c1ccccc1F | -3.78 | -11.1 | -1.39 | 95% | 98.9% | 2.02 | -0.41
COc1ccc(C)cc1NC(=O)CN(c1ccccc1F)S(C)(=O)=O | -8.48 | -0.695 | -1.51 | 94.6% | 103% | -0.63 | 0.32
N#Cc1ccc(NC(=O)Nc2ccc(Cl)cc2)cc1 | 3.13 | -4.69 | -7.91 | 6.71% (active) | 7.35% (active) | 1.34 | 1.44
Cc1c(C(=O)NCc2cccnc2)oc2ccccc12 | -3.83 | -5.65 | -3.9 | 99.2% | 87% | 1.27 | 1.07
CCOc1ccc(/C(=N\O)C(C)NO)cc1 (centres undefined) | -16.4 | -10.4 | 1.06 | 87.9% | 97.1% | 0.925 | 3.88
Cc1c(Cl)cccc1NC(=O)CN1C(=O)CSc2ncccc21 | -2.14 | -0.53 | -1.13 | 97.6% | 89.5% | -0.01 | -0.13
CCc1nnc(NC(=O)CN2CCOCC2)s1 | -2.81 | -19.4 | -1.62 | 95.8% | 101% | 1.18 | 6.14
CCOc1ccc(C(=O)Nc2cc(C)c3c(=O)oc4ccccc4c3n2)cc1 | -0.2 | 9.54 | -7.84 | 65% | 40.8% | 1.54 | 1.29
O=C(CCS(=O)(=O)c1cccc2nonc12)NC1CCCCCC1 | -7.86 | -9.46 | -4.43 | 86.7% | 84.5% | 0.855 | 0.93
Cn1c(=O)[nH]c(=O)c2c1nc(SCCN1CCOCC1)n2CCCc1ccccc1 | -6.32 | -14.4 | -3.69 | 96.8% | 85.5% | 0.63 | 4.46
O=C(O)CSCCc1ccccn1 | 4.38 | 11.1 | -0.02 | 98.3% | 99.6% | 1.27 | 4.45
COc1ccccc1C(=O)N1CCN(c2cccc(Cl)c2)CC1 | -9.06 | -12.8 | -4.63 | 15.4% (active) | 20% (active) | 2.75 | 2.22
